Eight molecules from ChEMBL document CHEMBL1139347, “Total synthesis and cytoprotective properties of dykellic acid” (J Med Chem, 2009) can be followed below.

Calls of active or inactive are those of the source. The rule behind the calls is not given here.

The test system of test [1] is U-937. Nature of the test: Cytoprotective activity against 1.5 uM etoposide-induced cell death in human U937 cells pretreated for 5 hrs measured after 24 hrs by cell flow cytometry using propidium iodide staining relative to control. The class given is functional, cell-based. A digest of the protocol:
(§1)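 U-937 suspension cells preincubated 5 h across a concentration range, then challenged with etoposide (final 1.5 µM) or rotenone (final 5 µM). Death scored 24 h later by propidium iodide staining and flow cytometry. Percent protection derived from live-cell fraction relative to vehicle-only and toxin-only controls. SDM from n = 3, each run in triplicate.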
A general note: Flow cytometry measures light scatter and fluorescence of single cells or particles in a stream.

Test [2] has as its system U-937. Nature of the test: Cytoprotective activity against 20 uM rotenone-induced intracellular ROS production in human U937 cells at 100 uM pretreated for 5 hrs by dihydroethidium dye reduction assay. The class given is functional, cell-based. The essentials:
(§2)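 U-937 cells exposed 5 h to a range of test concentrations or α-tocopherol (100 µM), then rotenone added (final 20 µM). After 40 min, dichlorodihydrofluorescein diacetate (peroxides) or dihydroethidium (superoxide, forming ethidium) added, and cellular fluorescence read by flow cytometry. Compared with vehicle+rotenone control. SDM from n = 3, each in triplicate.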

The target of a further test is T1, Caspase-7 (Homo sapiens) (UniProt P55210).
T1 sequence (whole entry): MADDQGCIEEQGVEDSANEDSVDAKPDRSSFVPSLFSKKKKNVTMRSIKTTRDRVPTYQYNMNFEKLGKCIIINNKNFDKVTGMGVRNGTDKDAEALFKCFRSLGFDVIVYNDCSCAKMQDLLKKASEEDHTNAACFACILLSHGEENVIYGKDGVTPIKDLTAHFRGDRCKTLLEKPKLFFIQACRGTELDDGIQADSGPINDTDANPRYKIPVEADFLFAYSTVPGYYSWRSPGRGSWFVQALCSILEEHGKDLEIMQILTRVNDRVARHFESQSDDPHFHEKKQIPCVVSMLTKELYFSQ
Put plainly: Inhibition of recombinant caspase 7 activity expressed in Escherichia coli BL21 (DE3) assessed as p-nitroaniline release using Ac-DEVD-pNA substrate up to 100 uM. The essentials:
(§3)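 Recombinant purified caspase-3, -6, -7 and -8 were run as full Michaelis-Menten curves (velocity vs substrate concentration) at several test concentrations up to 100 µM. Hydrolytic pNA release was followed from enzyme-specific tetrapeptide substrates: Ac-DEVD-pNA for caspase-3 and -7, Ac-VEID-pNA for caspase-6, Ac-IETD-pNA for caspase-8. Kinetics given as kcat/KM.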

Test [3] concerns U-937. Put plainly: Cytoprotective activity against 5 uM rotenone-induced cell death in human U937 cells pretreated for 5 hrs measured after 24 hrs by cell flow cytometry using propidium iodide staining relative to control. In kind it is functional, cell-based. The essentials:
as §1

The test system of test [4] is U-937. Put plainly: Cytoprotective activity against 50 uM H2O2-induced cell death in human U937 cells pretreated for 5 hrs measured after 24 hrs by cell flow cytometry using propidium iodide staining relative to control. The class given is functional, cell-based. The essentials: (§4)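 Protection of U-937 cells against H2O2 or MNNG: 5 h preincubation with a range of concentrations before toxin addition, then viability measured after 24 h by propidium iodide staining and flow cytometry. Reported as percent protection versus vehicle-only and toxin-only control cells.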

For the next test, the target named is T2, Caspase-3 (Homo sapiens) (UniProt P42574).
T2 sequence (whole entry): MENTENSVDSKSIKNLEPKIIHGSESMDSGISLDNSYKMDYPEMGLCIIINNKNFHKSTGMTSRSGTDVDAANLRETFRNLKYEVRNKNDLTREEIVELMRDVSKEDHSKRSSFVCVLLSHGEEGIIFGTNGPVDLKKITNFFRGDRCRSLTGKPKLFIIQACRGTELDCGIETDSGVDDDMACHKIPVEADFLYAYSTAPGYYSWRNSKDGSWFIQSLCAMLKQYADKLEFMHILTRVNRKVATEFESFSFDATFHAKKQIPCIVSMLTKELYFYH
Nature of the test: Inhibition of recombinant caspase 3 activity expressed in Escherichia coli BL21 (DE3) assessed as p-nitroaniline release using Ac-DEVD-pNA substrate up to 100 uM. A digest of the protocol: as §3

For test [5], the system named is U-937. Nature of the test: Cytoprotective activity against 50 uM N-methyl-N'-nitro-N-nitrosoguanidine-induced cell death in human U937 cells pretreated for 5 hrs measured after 24 hrs by cell flow cytometry using propidium iodide staining relative to control. In kind it is functional, cell-based. The essentials:
as §4

A further test has as its target T3, Caspase-6 (Homo sapiens) (UniProt P55212).
T3 sequence (whole entry): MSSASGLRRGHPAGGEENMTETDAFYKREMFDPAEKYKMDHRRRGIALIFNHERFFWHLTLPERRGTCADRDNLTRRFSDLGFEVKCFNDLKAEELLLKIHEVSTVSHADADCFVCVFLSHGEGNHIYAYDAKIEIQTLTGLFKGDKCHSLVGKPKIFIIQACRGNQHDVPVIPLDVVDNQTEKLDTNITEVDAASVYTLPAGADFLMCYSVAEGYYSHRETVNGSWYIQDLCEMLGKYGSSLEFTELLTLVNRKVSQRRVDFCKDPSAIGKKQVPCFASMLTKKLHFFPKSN
Put plainly: Inhibition of recombinant caspase 6 activity expressed in Escherichia coli BL21 (DE3) assessed as p-nitroaniline release using Ac-VEID-pNA substrate up to 100 uM. The essentials: as §3

For test [6], the system named is U-937. Put plainly: Cytoprotective activity against 20 uM rotenone-induced intracellular ROS production in human U937 cells at 100 uM pretreated for 5 hrs by 2,7-dichlorodihydrofluorescein dye reduction assay. The class given is functional, cell-based. A digest of the protocol:
as §2

Test [7] deals with U-937. Nature of the test: Antiapoptotic activity in human U937 cells assessed as reduction of 1.5 uM etoposide-induced caspase-3/7 like activity at 100 nM pretreated for 5 hrs measured after 24 hrs relative to control. In kind it is functional, cell-based. A digest of the protocol: (§5)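 U-937 cells pretreated 5 h with Z-VAD-fmk (100 nM) or a range of test concentrations, then etoposide added (final 1.5 µM) for 24 h. Cells moved to caspase assay buffer, lysed, and given Ac-DEVD-pNA (final 200 µM). pNA release per minute read at 405 nm. DMSO 1% in all wells. Vehicle+etoposide set to 1.0, vehicle alone set to 0. Triplicate, representative of three experiments.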

The next test concerns the target Caspase-8 (Homo sapiens) (UniProt Q14790). Put plainly: Inhibition of recombinant caspase 8 activity expressed in Escherichia coli BL21 (DE3) assessed as p-nitroaniline release using Ac-IETD-pNA substrate up to 100 uM. A digest of the protocol: as §3
The subject of test [8] is U-937. Put plainly: Antiapoptotic activity in human U937 cells assessed as reduction of 1.5 uM etoposide-induced caspase-3/7 like activity pretreated for 5 hrs measured after 24 hrs relative to control. In kind it is functional, cell-based. A digest of the protocol: as §5

Caspase-8 (Homo sapiens), sequence (Q14790 217-374 limits assumed): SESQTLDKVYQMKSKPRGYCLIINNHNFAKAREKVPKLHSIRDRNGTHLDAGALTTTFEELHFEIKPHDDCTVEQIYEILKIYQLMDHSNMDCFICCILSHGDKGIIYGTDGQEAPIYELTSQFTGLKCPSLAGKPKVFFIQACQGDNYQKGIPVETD
Caspase-8 (Homo sapiens), sequence (Q14790 385-479 limits assumed): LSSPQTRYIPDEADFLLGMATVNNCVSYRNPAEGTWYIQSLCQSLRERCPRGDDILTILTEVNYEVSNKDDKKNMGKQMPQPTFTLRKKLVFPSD

In the case of `C=C1C=C(CCC(=O)O)C(=O)OC1/C=C/C=CC` (centres undefined), the outcome with U-937 [1] was Active.

For the molecule `C=C1C=C(CCC(=O)O)C(=O)OC1/C=C/C=C/C` (centres undefined), the outcome in the test with U-937 [2], at Caspase-7 (Homo sapiens), in the test with U-937 [4], at Caspase-3 (Homo sapiens), on Caspase-6 (Homo sapiens) and with U-937 [6] was inactive. Also, the result in the test with U-937 [7] and on Caspase-8 (Homo sapiens) was inactive. The Activity entry in the test on U-937 [3] and in the test on U-937 [5] was “Dose-dependent effect” each time. Besides, in the test on U-937 [8], the result was Active.

On to `C=C1C=CC(=O)OC1CCCCC` (centres undefined), for which, in the test on U-937 [1], the result was inactive.

As for `C=C1C=C(CCC(=O)OC)C(=O)OC1/C=C/C=C/C` (centres undefined), the result in the test with U-937 [1] was inactive.

Turning to `C=C1C=CC(=O)OC1/C=C/C=C/C` (centres undefined), the result in the test with U-937 [1] was inactive.

Consider `C=C1C=C(CCC(=O)OC)C(=O)OC1CCCCC` (centres undefined), for which the outcome in the test with U-937 [1] was inactive.

Turning to `Cc1c(C)c2c(c(C)c1O)CC[C@@](C)(CCC[C@H](C)CCC[C@H](C)CCCC(C)C)O2`, the result in the test with U-937 [2] and in the test on U-937 [6] was Active.

Consider `C=C1C=CC(=O)OC1/C=C/CCC` (centres undefined), for which, in the test with U-937 [1], the outcome was inactive.
